Numbering of substitutions follows the chain as printed.
Tests used:
[1] = tested on: Mus musculus; test: Intraperitoneal dose of 10 mg/Kg was tested for salivation in mice expressed as score.; format: functional
How it was run: (§1)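 Male Cr1:CF1RBR mice, 20–30 g, in groups of five. Compound dissolved in distilled water, given ip at 10 mg/kg. Salivation and tremor scored 30 min after dosing on a 0–2 scale (0 = no effect, 1 = moderate, 2 = marked).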

[2] = biological target: T1, Muscarinic acetylcholine receptor M1 (Homo sapiens, UniProt P11229); test: Effective concentration required for stimulation of phosphoinositol (PI) hydrolysis in the A9 L cell line transfected with the Muscarinic acetylcholine receptor M1.; format: functional, cell-based, A9L
T1 sequence (P11229 whole entry): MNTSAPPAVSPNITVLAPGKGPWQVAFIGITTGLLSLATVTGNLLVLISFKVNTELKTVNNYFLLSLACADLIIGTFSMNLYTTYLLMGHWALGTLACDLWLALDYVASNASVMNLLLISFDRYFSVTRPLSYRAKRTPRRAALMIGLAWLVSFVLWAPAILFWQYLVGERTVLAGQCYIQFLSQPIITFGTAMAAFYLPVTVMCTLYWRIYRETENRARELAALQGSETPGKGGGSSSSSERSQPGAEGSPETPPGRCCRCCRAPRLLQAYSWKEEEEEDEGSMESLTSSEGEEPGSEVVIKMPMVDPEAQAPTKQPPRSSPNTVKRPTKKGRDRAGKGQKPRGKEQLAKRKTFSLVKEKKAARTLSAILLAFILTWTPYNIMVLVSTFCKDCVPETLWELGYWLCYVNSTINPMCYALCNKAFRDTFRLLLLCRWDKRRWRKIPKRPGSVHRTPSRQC

[3] = biological target: T2, Muscarinic acetylcholine receptor M1 (Rattus norvegicus, UniProt P08482); test: Binding affinity for muscarinic acetylcholine receptor M1 using [3H]oxotremorine-M (Oxo-M) radioligand in rat hippocampus membranes; format: cell membranes, Membrane
T2 sequence (P08482 whole entry): T1 sequence (P11229 whole entry) with A5V, T254S, P309S, R320K, A337G, I413V

[4] = biological target: T2, Muscarinic acetylcholine receptor M1; test: Binding affinity for muscarinic acetylcholine receptor M1 using [3H]pirenzepine (Pz) radioligand in rat hippocampus membranes.; format: cell membranes
[5] = tested on: Mus musculus; test: Compound at an intraperitoneal dose of 10 mg/Kg was tested for salivation in mice expressed as score; format: functional; how it was run: as §1
[6] = tested on: Mus musculus; test: Compound at an intraperitoneal dose of 10 mg/Kg was tested for salivation in mice expressed as score; 2=Marked salivation or tremor; format: functional; how it was run: as §1
[7] = tested on: Mus musculus; test: Compound at an intraperitoneal dose of 10 mg/Kg was tested for salivation in mice expressed as score; 1=Moderate salivation or tremor; format: functional; how it was run: as §1

Row | Compound | Score [1] | EC50 [2] | IC50 [3] | IC50 [4] | Score [5] | Score [6] | Score [7]
1 | CCCCOc1nsnc1OC1CNC1 | 0 | 6200 nM | 105 nM |  |  |  | 
2 | CCCCOc1nccnc1OC1CN2CCC1CC2 (configuration not stated) | 0 |  | 38.2 nM | 22.3 nM |  |  | 
3 | CCCCOc1nsnc1OC1CCNC1 (configuration not stated) | 0 | 4870 nM | 158 nM | 361 nM |  |  | 
4 | CCCCCSc1nsnc1OC1CN2CCC1CC2 (stereo in doubt; 18e) |  | 433 nM | 4.4 nM | 9 nM | 0.6 |  | 
5 | CCCCCCOc1nsnc1C1=CCCN(C)C1 [XANOMELINE] | 0 |  |  |  |  |  | 
6 | CCCSc1nsnc1OC12CCCN(CC1)C2 (configuration not stated) | 0 |  | 5.2 nM | 6.8 nM |  |  | 
7 | CCCSc1nsnc1OC1CN2CCCC1C2 (stereo in doubt; 34) | 0 |  | 179 nM | 33 nM |  |  | 
8 | CCSc1nsnc1OC1CN2CCC1CC2 (configuration not stated) | 0 |  | 6.5 nM | 20 nM |  |  | 
9 | CCCCOc1nsnc1OC1CN2CCC1CC2 (configuration not stated) |  | 102 nM | 10.7 nM | 42.3 nM | 0.4 |  | 
10 | COc1nsnc1OC1CN2CCC1CC2 (configuration not stated) | 0 |  | 201 nM | 155 nM |  |  | 
11 | CSCCc1nsnc1OC1CN2CCC1CC2 (configuration not stated) | 0 |  | 58.7 nM | 66 nM |  |  | 
12 | CCCSc1nsnc1OC1CN2CCC1C2 (stereo in doubt; 26) |  | 1.9 nM | 0.76 nM | 4.4 nM |  | 2 | 
13 | Clc1nsnc1OC1CN2CCC1CC2 (configuration not stated) | 0 |  | 98.5 nM | 63.5 nM |  |  | 
14 | CCCCCOc1nsnc1OC1CN2CCC1CC2 (configuration not stated) | 0 | 165 nM | 12.7 nM | 47.7 nM |  |  | 
15 | CCCSc1nsnc1C1CN2CCC1C2 (stereo in doubt; 41) |  |  | 0.6 nM |  |  |  | 
16 | CCOc1nsnc1OC1CN2CCC1CC2 (configuration not stated) | 0 |  | 20 nM | 65.5 nM |  |  | 
17 | CSc1nsnc1OC1CN2CCC1CC2 (configuration not stated) |  |  | 17.5 nM | 42.5 nM | 0.4 |  | 
18 | CC(=O)OC1CN2CCC1CC2 (configuration not stated) [ACECLIDINE] |  |  |  |  |  | 2 | 

Row | Compound | Score [1] | EC50 [2] | IC50 [3] | IC50 [4] | Score [5] | Score [6] | Score [7]
19 | CCCSc1nsnc1C1CN2CCC1C2 (stereo in doubt; 40) |  |  | 5.8 nM |  |  |  | 
20 | CCCSc1nsnc1OC1CN2CCC1C2 (stereo in doubt; 32) |  | 162 nM | 5.5 nM | 66.7 nM | 1.8 |  | 
21 | CCSCc1nsnc1OC1CN2CCC1CC2 (configuration not stated) | 0 |  | 66.5 nM | 79 nM |  |  | 
22 | CCCSc1nsnc1O[C@@H]1CC2CCN(C2)C1 (stereo in doubt; 27) |  |  | 2.8 nM | 7 nM | 0.2 |  | 
23 | CCCOc1nsnc1OC1CN2CCC1CC2 (configuration not stated) | 0 |  | 12.5 nM | 44.5 nM |  |  | 
24 | CCCCOc1nsnc1OC1CCN(C)C1 (configuration not stated) | 0 |  | 42 nM | 44 nM |  |  | 
25 | CCCCCSc1nsnc1OC1CN2CCC1CC2 (stereo in doubt; 18g) |  | 136 nM | 1.4 nM | 2.7 nM | 1.2 |  | 
26 | CCCSc1nsnc1OC1CN2CCC1CC2 (configuration not stated) |  | 431 nM | 2.9 nM | 21 nM | 0.8 |  | 
27 | CCCCCSc1nsnc1OC1CN2CCC1CC2 (stereo in doubt; 18f) | 0 |  | 6.4 nM | 3.7 nM |  |  | 
28 | CCCCOc1nsnc1OCC[N+](C)(C)C | 0 |  | 36 nM | 41 nM |  |  | 
29 | CCCCCCSc1nsnc1OC1CN2CCC1CC2 (configuration not stated) |  | 225 nM | 7.6 nM | 28.4 nM |  |  | 1
30 | CCCCCCOc1nsnc1OC1CN2CCC1CC2 (configuration not stated) |  | 259 nM | 11.7 nM | 42 nM | 0.2 |  | 
31 | CCCCSc1nsnc1OC1CN2CCC1CC2 (configuration not stated) |  | 22.3 nM | 2.5 nM | 5 nM |  |  | 1
32 | CCCSc1nsnc1O[C@@H]1CC2CCN(C2)C1 (stereo in doubt; 33) | 0 |  | 15 nM | 20 nM |  |  | 
33 | c1nsnc1OC1CN2CCC1CC2 (configuration not stated) | 0 |  | 537 nM | 833 nM |  |  | 
34 | CCCSc1nsnc1OC1CN2CCCC1C2 (stereo in doubt; 28) |  | 1 nM | 0.38 nM | 0.55 nM |  | 2 | 
35 | CCCCOc1nsnc1OCCN(C)C | 0 |  | 67.5 nM | 68.5 nM |  |  | 
36 | CCCCOc1nonc1OC1CN2CCC1CC2 (configuration not stated) | 0 |  | 252 nM | 91 nM |  |  | 

Reference: ChEMBL document CHEMBL1131461 (J Med Chem, 1998)
